Assay results as given in ChEMBL document CHEMBL4392863, “Spongian Diterpenes Including One with a Rearranged Skeleton from the Marine Sponge Spongia officinalis” (J Nat Prod, 2019).

Assays:
[1] = test system: RAW264.7; assay: Anti-inflammatory activity in mouse RAW264.7 cells assessed as inhibition of LPS-induced NO production pre-incubated for 2 hrs before LPS stimulation for 24 hrs by nitrate/nitrite assay; format: functional, cell-based
Outline: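 LPS-stimulated RAW264.7 macrophages were used following an earlier published protocol. Compounds from 30 mM DMSO stocks were diluted at room temperature to final test concentrations of 1−60 μM. NG-methyl-L-arginine acetate salt in DMSO served as the positive control. Inhibition of nitric oxide production was expressed as IC50.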

[2] = Cytotoxicity against mouse RAW264.7 cells assessed as reduction in cell viability incubated for 24 hrs by MTT assay; format: cell-based

Row | SMILES | IC50 [1] [µM] | CC50 at 24 h [2] [µM]
1 | CO[C@@H]1O[C@H](OC)C2=C1CC[C@H]1[C@@]2(CO)CC[C@@H]2[C@]1(C)CC(=O)[C@H](O)[C@]2(C)CO | 22 | > 60
2 | C[C@]12[C@@H](O)[C@]3(O)C(=O)OC[C@]3(C)[C@@H]1CC[C@@]1(CO)c3cocc3CC[C@@H]12 | 32 | > 60
3 | C[C@]12C[C@@H](O)C(=O)[C@](C)(CO)[C@@H]1CC[C@@]1(CO)c3cocc3CC[C@@H]12 | > 60 | > 60
4 | C[C@]12CC(=O)[C@H](O)[C@](C)(CO)[C@@H]1CC[C@@]1(CO)c3cocc3CC[C@@H]12 | 20 | > 60
5 | CNC(=N)NCCC[C@H](N)C(=O)O [TILARGININE ACETATE] | 17 | 

Now those with a lower IC50 [1], led by results:

Row | IC50 [1] [µM] | SMILES | CC50 at 24 h [2] [µM]
6 | 12 | CC(=O)OC[C@@]12CC[C@@H]3[C@](C)(CC(=O)[C@@H](O)[C@]3(C)CO)[C@H]1CCc1cocc12 | > 60
7 | 15 | CC(=O)OC[C@@]12CC[C@@H]3[C@](C)(CC(=O)[C@H](O)[C@]3(C)CO)[C@H]1CCc1cocc12 | > 60
8 | 12 | CCO[C@H]1OC(=O)C2=C1[C@]1(CO)CC[C@@H]3[C@](C)(CC(=O)[C@H](O)[C@]3(C)CO)[C@H]1CC2 | > 60
